Source: PubChem BioAssay (several laboratories)
IDE inh: inhibits human insulin-degrading enzyme in HEK cells | AID 434962 | 0.41% of 320,000 active | P14735 | inhibition, % at 5.59 µM | FAbetaB cleavage, fluorescence polarization;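 active = percent inhibition above the average of all tested compounds plus 3 SD, set per screening campaign, cut at about 16% in these data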;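 also: IDE supplied by intact live HEK cells; FP after avidin binding of uncleaved biotin substrate so inhibition keeps polarization high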
Target sequence (P14735 whole entry, looked up): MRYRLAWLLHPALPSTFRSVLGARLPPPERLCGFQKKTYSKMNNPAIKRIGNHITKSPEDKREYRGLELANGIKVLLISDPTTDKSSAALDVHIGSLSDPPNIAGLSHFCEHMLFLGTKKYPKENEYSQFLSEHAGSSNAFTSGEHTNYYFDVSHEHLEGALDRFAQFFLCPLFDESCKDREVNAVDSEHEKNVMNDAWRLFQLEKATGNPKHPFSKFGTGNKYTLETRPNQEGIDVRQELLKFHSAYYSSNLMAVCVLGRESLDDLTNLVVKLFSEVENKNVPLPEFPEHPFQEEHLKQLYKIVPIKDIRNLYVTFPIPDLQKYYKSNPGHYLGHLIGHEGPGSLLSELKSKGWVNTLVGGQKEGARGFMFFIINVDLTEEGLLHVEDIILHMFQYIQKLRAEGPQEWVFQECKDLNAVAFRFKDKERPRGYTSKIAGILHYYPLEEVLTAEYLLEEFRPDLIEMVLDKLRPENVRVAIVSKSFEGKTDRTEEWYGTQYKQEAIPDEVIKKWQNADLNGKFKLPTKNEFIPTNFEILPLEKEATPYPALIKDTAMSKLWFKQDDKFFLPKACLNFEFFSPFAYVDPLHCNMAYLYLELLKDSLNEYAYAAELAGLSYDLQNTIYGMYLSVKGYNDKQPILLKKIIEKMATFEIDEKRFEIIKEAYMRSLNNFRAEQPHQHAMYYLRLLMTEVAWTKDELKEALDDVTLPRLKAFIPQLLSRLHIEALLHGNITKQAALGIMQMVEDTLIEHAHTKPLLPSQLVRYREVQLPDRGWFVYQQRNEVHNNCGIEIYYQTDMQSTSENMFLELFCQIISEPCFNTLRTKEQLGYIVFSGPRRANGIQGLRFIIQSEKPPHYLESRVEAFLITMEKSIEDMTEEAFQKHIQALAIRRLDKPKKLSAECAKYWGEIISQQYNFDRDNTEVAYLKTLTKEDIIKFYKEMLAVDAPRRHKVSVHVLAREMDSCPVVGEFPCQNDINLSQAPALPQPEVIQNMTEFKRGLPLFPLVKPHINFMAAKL
Yeast superoxide: lowers age-related superoxide in aged yeast cells | superoxide response (% of plate mean), % at 10 µM | AID 2690 | 0.18% of 330,000 active | S. cerevisiae aged cells, superoxide DHE fluorescence; hits give low values;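 active = superoxide response under a set limit, about three screen SD below normal, cut at about 65% in these data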;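 also: yeast aged for seven days with compound at 30 °C before DHE staining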
IDE cell activ: IDE (human) activation, cell-based | P14735 | HEK cells, FAbeta-B cleavage, fluorescence polarization; 0% vehicle, 100% cell-free pure enzyme wells | activation, % at 5.96 µM | 0.073% of 340,000 active;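 active = activation above the mean of all tested compounds plus 3 SD, set per screening campaign, cut at about 17% in these data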
TbMetRS inhib: Trypanosoma brucei MetRS inhibition; purified T. brucei MetRS, ATP depletion, Kinase-Glo luminescence; inhibition, % at 11.9 µM; 0.4% of 360,000 active;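 active = inhibition above a per-plate cutoff of the control wells' mean inhibition plus 3 SD, cut at about 5.5% in these data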
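Test system: purified T. brucei MetRS enzyme. Also added: ATP, methionine and E. coli bulk tRNA substrates. Compound: 11.9 µM single point. Schedule: 15 min enzyme-compound preincubation, 2 h reaction, 10 min detection, 25 °C. Signal: luciferase luminescence of residual ATP, Kinase-Glo. Evaluation: percent inhibition versus plate control medians. Controls: DMSO wells, low control.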
Efflux pump inh: inhibitors of Candida antifungal efflux pumps expressed in yeast; 0.44% of 330,000 active; inhibition, % at 10 µM; AID 485275; S. cerevisiae Candida pump triplex, Nile Red efflux;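 active = plate passing quality check with inhibition over a set limit, or well fluorescence over plate mean plus 4 SD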;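 also: Nile Red retained in pooled yeast measured as flow cytometry median fluorescence; higher means more Nile Red kept so more efflux inhibition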
HDAC3 inhib: inhibitors of human histone deacetylase 3; recombinant HDAC3, fluorogenic peptide/trypsin coupled, fluorescence; inhibition, % at 8.3 µM; 0.15% of 320,000 active; AID 2718; in the data active = inhibition above about 26%, passing the limit was not always enough; inconclusive = no clear call, values can overlap the other calls
A number is an active result; 0 = inactive; ? = inconclusive; - = not tested or not shown. Sampled rows, rich in hits. Any-hit rate of the full collection: about 1.4%.

SMILES	IDE inh	Yeast superoxide	IDE cell activ	TbMetRS inhib	Efflux pump inh	HDAC3 inhib
NCC1CCC(C(=O)Oc2ccc(CCC(=O)O)cc2)CC1 (stereo unspecified)	0	0	0	0	0	81
NC(=S)N/N=C/c1ccc(C23CC4CC(CC(C4)C2)C3)cc1	0	0	-	-	0.6	0
O=C(CCC(=O)c1ccc(Br)cc1)Nc1cccnc1	0	0	0	0	0	0
CCOc1ccc(C2/C(=C(\O)c3ccc4c(c3)OCCO4)C(=O)C(=O)N2CCN2CCOCC2)cc1OCC (stereo unspecified)	0	0	0	0	0	0
O=C(CSc1nc(N2CCOCC2)nc(N2CCOCC2)n1)Nc1ccc([N+](=O)[O-])cc1	0	0	23	0	0	0
Nc1cc2nsnc2cc1Br	0	0	0	12	0	0
CC1CCCN(S(=O)(=O)CCNC(=O)c2ccccc2)C1 (stereo unspecified)	0	0	0	0	0	0
Cc1cccc(C)c1NC(=O)COC(=O)c1c2c(nc3ccccc13)/C(=C\c1ccc3c(c1)OCO3)CCC2	0	0	0	0	0	0
CCN(CC)c1ccc(/C=C(\C#N)C(=O)NCc2ccccc2)cc1	23	0	0	0	0	?
Cc1ccc(C(=O)Oc2ccc(-c3nnco3)cc2)o1	0	0	0	0	0	100
CC(=O)Nc1ccc(C(=O)OCc2ccc(F)cc2)cc1	0	0	0	0	0	0
Cn1cccc1-c1nc2ccc(NC(=O)c3ccco3)cc2[nH]1	0	0	0	0	0	0
COc1cc(OC)c(OC)cc1CNC(=O)c1cc(S(=O)(=O)N(C)c2ccccc2OC)ccc1C	-	-	0	0	-	-
CC(=O)N1CC(=O)N=C1SCC(=O)Nc1nc(C)c(-c2ccccc2)s1	0	0	0	0	0	26
CCc1cc(Cn2nc(C(=O)O)cc2-c2ccccc2)on1	0	0	19	0	0	0
O=C(Nc1cccc(OC(F)(F)F)c1)C1Cc2c(-c3ccc4c(c3)OCO4)ccnc2O1 (stereo unspecified)	-	-	-	0	-	-
Cc1ccccc1-c1cc(C(=O)NCc2cccc(C(F)(F)F)c2)n(CC2CC(c3cccnc3)=NO2)n1 (stereo unspecified)	0	0	0	0	0	25
O=C1CC2(CCCC2)C(=O)N1CN1CCN(S(=O)(=O)c2ccc(Cl)c(Cl)c2)CC1	0	0	0	0	0	0
Nc1nonc1-n1nnc(C(=O)N/N=C/c2ccncc2)c1CSc1ccccc1	0	0	0	0	0	0
N=C(N)c1ccc(OCCCCCOc2ccc(C(=N)N)cc2)cc1	0	0	0	0	0	61
CC(=O)Nc1ccc(C(=O)CSc2nccc(=O)[nH]2)cc1	0	0	-	0	0	62
Fc1ccc(COc2ccccc2CNCc2ccncc2)cc1	17	0	0	0	0	0
Nc1cccc2nsnc12	0	0	0	0	0	0
CCn1c(=O)n(CC)c2cc(N)ccc21	0	0	0	0	0	0
CC(OC(=O)c1c2c(nc3ccccc13)/C(=C\c1ccc3c(c1)OCO3)CCC2)C(=O)Nc1ccc(S(N)(=O)=O)cc1 (stereo unspecified)	-	-	26	0	-	-
SMILES	IDE inh	Yeast superoxide	IDE cell activ	TbMetRS inhib	Efflux pump inh	HDAC3 inhib
CC(C)CCNC(=O)CCn1nc(-c2ccc(Cl)cc2)ccc1=O	0	0	0	0	0	0
COc1cc(/C=C(\C#N)c2nc3c(s2)CCCC3)ccc1O	146	0	-	-	0	0
Cc1cc(C2C(C#N)=C(N)SC(N)=C2C#N)c(C)s1	0	0	0	0	0	0
NC(=S)N/N=C/c1ccccc1	0	0	0	0	0	-
Cc1[nH]n(C)c(=O)c1C(=O)c1c(-c2ccccc2Cl)noc1C	0	65	0	0	0	0
O=C1[C@@H]2Cc3c([nH]c4ccccc34)C(c3ccc(Cl)cc3)N2C(=O)CN1CCO (stereo partly specified)	0	0	0	6.0	0	0
Cc1ccc(NC(=O)c2cc(S(=O)(=O)N3CCCCC3)c[nH]2)cc1Cl	-	-	-	0	-	-
Cc1cc(C)nc(NS(=O)(=O)c2ccc(NS(=O)(=O)c3ccccc3)cc2)n1	0	0	0	0	0	0
O=C(O)c1cccc(Nc2c([N+](=O)[O-])c(=O)oc3ccccc23)c1	0	64	0	0	0	0
Cc1sccc1C1C(C#N)=C(N)SC(N)=C1C#N	18	0	-	-	0	0
O=C(CSc1ncnc2ccccc12)c1ccco1	0	0	0	0	0	40
CN(CCC(=O)Nc1ccc(Br)cc1)Cc1ccccc1	0	0	0	25	0	0
CCCS(=O)(=O)NC(=O)C1(C)CCN(C(=O)c2ccc(OC)c(F)c2)C1 (stereo unspecified)	-	-	-	0	-	-
Cc1ccccc1CS(=O)(=O)CCC(=O)NCCCN1CCN(c2ccccc2F)CC1	0	0	0	0	0	0
COc1cccc(-n2c(SCC(N)=O)nnc2-c2c[nH]c3ccccc23)c1	0	0	0	11	0	0
Cc1ccc(-c2nc(N)s[n+]2-c2ccccc2)cc1	0	0	0	0	0	62
O=C(Nc1nn[nH]n1)c1cc(-c2ccc(Cl)c(Cl)c2Cl)nc2ccccc12	0	0	0	0	0	0
O=C(CC1C(=O)Nc2ccccc2N1CC(=O)N1CCCC1)Nc1ccc(Br)cc1 (stereo unspecified)	0	0	0	19	0	0
CCN(CC)S(=O)(=O)c1ccc(NC(=O)COc2cccc(-n3cnnn3)c2)cc1	0	0	0	0	0	0
CC(C)Oc1ccc(Cl)cc1Nc1nc(NCCO)nc(N2CCCC2)n1	0	0	0	0	0	28
O=c1cc(/N=C/c2coc3cc(Br)ccc3c2=O)[nH]c(=S)[nH]1	0	0	0	0	0	0
COc1ccc(-n2c(C)nnc2SCC(=O)N2CCOCC2)cc1	0	0	0	0	0	0
O=C(Nc1ccccc1O)c1ccc(C(=O)c2ccccc2)o1	0	0	0	0	0	48
OC(c1ccc(Cl)c(F)c1)c1ncc(-c2ccc(Oc3ccccc3)cc2)[nH]1 (stereo unspecified)	-	-	-	0	-	-
CCCOc1ncnc2c1[nH]c1ccc(C)cc12	37	0	-	-	0	-
SMILES	IDE inh	Yeast superoxide	IDE cell activ	TbMetRS inhib	Efflux pump inh	HDAC3 inhib
Cc1ccc2nc(-c3ccc(SCC(=O)Nc4nc(C)cs4)nc3)[nH]c2c1	0	0	0	0	0	0
CCCCC[C@@H]1C=C(C(=O)O)[C@H](c2ccc(Br)cc2)N1S(=O)(=O)c1ccc(C)cc1	0	0	0	0	0	-
Cc1cccc(CNc2ncnc3[nH]ncc23)c1	-	-	0	0	-	-
CNc1nc(-c2ccccc2)[n+](-c2ccc(C)cc2)s1	0	0	0	0	0	42
O=C(CC1C(=O)NCCN1Cc1ccccc1)NC1CCCCC1 (stereo unspecified)	-	-	-	0	-	-
Cc1nc(N2CCc3ccccc3C2)[nH]c(=O)c1CCC(C)C	0	0	0	0	0	0
Cc1ccccc1CSc1nnc(-c2cnccn2)n1C	0	0	-	0	0	0
